In ChEMBL document CHEMBL4257536, “Pharmacophore-based tailoring of biphenyl amide derivatives as selective 5-hydroxytryptamine 2B receptor antagonists” (Medchemcomm, 2018):

What was measured:
[1] = target: T1, 5-hydroxytryptamine receptor 2B (Homo sapiens, UniProt P41595); experiment: Ratio of IC50 for antagonist activity at recombinant human 5-HT2B receptor in presence of human serum albumin to IC50 for antagonist activity at recombinant human 5-HT2B receptor in absence of human serum albumin
Procedure, shortened: (§1)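 IC50 was measured in the CHO-K1/5-HT2B calcium-flux assay twice, once in buffer alone and once with 4% HSA added. The ratio compares the IC50 with HSA to the IC50 without it. Run in triplicate.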

[2] = target: 5-hydroxytryptamine receptor 1B (Homo sapiens, UniProt P28222); experiment: Displacement of [3H]GR127543 from human 5HT1B receptor expressed in HEK cell membranes after 1.5 hrs by liquid scintillation counting method
Procedure, shortened: (§2)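 Ki determination by radioligand displacement in triplicate. Reference radioligands: [3H]5-HT for 5-HT1E, [3H]8-OH-DPAT for 5-HT1A, [3H]GR127543 for 5-HT1B, [3H]LY278584 for 5-HT3.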

[3] = target: T2, 5-hydroxytryptamine receptor 1A (Homo sapiens, UniProt P08908); experiment: Displacement of [3H]8-OH-DPAT from human 5HT1A receptor expressed in CHO cell membranes after 1.5 hrs by liquid scintillation counting method; procedure, shortened: as §2
T2 sequence (P08908 whole entry): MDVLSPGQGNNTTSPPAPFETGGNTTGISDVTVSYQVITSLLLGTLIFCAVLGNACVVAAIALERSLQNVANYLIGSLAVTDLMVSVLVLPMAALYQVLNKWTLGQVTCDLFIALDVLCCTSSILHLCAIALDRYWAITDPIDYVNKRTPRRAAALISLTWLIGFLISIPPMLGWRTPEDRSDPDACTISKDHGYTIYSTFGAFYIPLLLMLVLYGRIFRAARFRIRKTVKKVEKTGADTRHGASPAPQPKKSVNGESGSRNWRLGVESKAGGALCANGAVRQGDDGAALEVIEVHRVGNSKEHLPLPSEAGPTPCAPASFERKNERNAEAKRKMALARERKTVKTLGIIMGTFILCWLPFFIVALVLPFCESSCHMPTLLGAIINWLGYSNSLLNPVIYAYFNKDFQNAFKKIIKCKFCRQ

Homo sapiens = species on record: Homo sapiens; experiment: Selectivity ratio of Ki for human 5HT1B receptor to Ki for human 5HT2B receptor
Procedure, shortened: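 Ki values from radioligand displacement run in triplicate, using [3H]GR127543 for 5-HT1B and [3H]LSD for 5-HT2B. The ratio compares the 5-HT1B Ki to the 5-HT2B Ki.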

[4] = target: 5-hydroxytryptamine receptor 2A (Homo sapiens, UniProt P28223); experiment: Displacement of [3H]ketanserin from human 5HT2A receptor expressed in HEKT cell membranes after 1.5 hrs by liquid scintillation counting method; assay type: cell-based
[5] = target: T1, 5-hydroxytryptamine receptor 2B; experiment: Displacement of [3H]LSD from human 5HT2B receptor expressed in HEK cells membranes after 1.5 hrs by liquid scintillation counting method; assay type: cell membranes
[6] = target: T3, 5-hydroxytryptamine receptor 3A (Homo sapiens, UniProt P46098); experiment: Displacement of [3H]LY278584 from human 5HT3 receptor expressed in HEKT cell membranes after 1.5 hrs by liquid scintillation counting method
T3 sequence (P46098 whole entry): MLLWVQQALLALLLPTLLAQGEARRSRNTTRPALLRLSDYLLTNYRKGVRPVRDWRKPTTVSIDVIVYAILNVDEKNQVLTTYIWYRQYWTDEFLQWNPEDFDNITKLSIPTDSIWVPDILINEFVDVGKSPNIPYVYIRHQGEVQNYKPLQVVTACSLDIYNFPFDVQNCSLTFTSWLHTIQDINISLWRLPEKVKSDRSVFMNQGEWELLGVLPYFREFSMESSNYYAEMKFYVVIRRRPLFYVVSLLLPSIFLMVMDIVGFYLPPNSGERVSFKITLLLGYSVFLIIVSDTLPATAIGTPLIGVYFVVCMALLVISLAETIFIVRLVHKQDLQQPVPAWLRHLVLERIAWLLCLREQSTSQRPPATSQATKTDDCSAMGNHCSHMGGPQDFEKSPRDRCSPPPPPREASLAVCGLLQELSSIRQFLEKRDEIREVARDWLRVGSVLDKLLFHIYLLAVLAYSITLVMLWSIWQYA

[7] = target: T4, 5-hydroxytryptamine receptor 2C (Homo sapiens, UniProt P28335); experiment: Displacement of [3H]LSD from human 5HT2C receptor expressed in HEKT cell membranes after 1.5 hrs by liquid scintillation counting method
T4 sequence (P28335 whole entry): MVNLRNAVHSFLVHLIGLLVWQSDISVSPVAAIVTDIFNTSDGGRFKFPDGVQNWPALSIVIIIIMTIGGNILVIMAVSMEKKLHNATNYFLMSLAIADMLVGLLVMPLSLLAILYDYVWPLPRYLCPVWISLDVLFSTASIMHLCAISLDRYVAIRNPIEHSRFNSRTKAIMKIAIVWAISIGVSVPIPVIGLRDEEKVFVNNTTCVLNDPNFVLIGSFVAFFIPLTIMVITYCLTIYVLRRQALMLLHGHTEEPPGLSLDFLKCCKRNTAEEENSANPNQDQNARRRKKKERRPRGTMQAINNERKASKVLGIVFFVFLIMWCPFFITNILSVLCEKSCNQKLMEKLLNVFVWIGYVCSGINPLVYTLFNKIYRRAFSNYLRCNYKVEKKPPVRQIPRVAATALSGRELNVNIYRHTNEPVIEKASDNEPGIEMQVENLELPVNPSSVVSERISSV

[8] = target: 5-hydroxytryptamine receptor 1E (Homo sapiens, UniProt P28566); experiment: Displacement of [3H]5-HT from human 5HT1E receptor expressed in HEKT cell membranes after 1.5 hrs by liquid scintillation counting method; procedure, shortened: as §2
[9] = Apparent permeability across basolateral side to apical side in human Caco2 cells; assay type: ADME, cell-based; conditions: Caco-2
[10] = Metabolic stability in human plasma assessed as compound remaining measured after 120 mins; assay type: ADME, cell-free; conditions: read-out: Stability
[11] = Apparent permeability across apical side to basolateral side in human Caco2 cells; assay type: ADME, cell-based; conditions: Caco-2
[12] = target: T1, 5-hydroxytryptamine receptor 2B; experiment: (§3) Antagonist activity at recombinant human 5-HT2B receptor expressed in CHOK1 cells assessed as inhibition of serotonin-induced calcium flux at 1 to 10 uM preincubated for 60 mins at 37 degC followed by incubation at room temperature for 15 mins and subsequent addition of serotonin and measured for 100 secs by fluorescence assay relative to control; assay type: functional, cell-based
Procedure, shortened: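 Calcium-flux functional assay in CHO-K1 cells stably expressing 5-HT2B. Compounds were screened at 10 μM and 1 μM, and the value is % inhibition of 5-HT2B activity. Run in triplicate.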

[13] = Half life in rat liver microsomes; assay type: ADME, microsome
[14] = Half life of compound in fasted state simulated intestinal fluid at pH 6.5; assay type: ADME
[15] = target: T1, 5-hydroxytryptamine receptor 2B; experiment: as §3, with “flux” for “flux at 1 to 10 uM”, “assay” for “assay relative to control”; assay type: functional, cell-based
Procedure, shortened: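 5-HT2B antagonist IC50 came from a dose-response curve in a calcium-flux assay in the CHO-K1/5-HT2B cell line. Run in triplicate.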

[16] = Half life of compound in fasted state simulated gastric fluid at pH 1.6; assay type: ADME
[17] = target: T1, 5-hydroxytryptamine receptor 2B; experiment: as §3, with “flux” for “flux at 1 to 10 uM”, “secs in presence of human serum albumin” for “secs”, “assay” for “assay relative to control”; assay type: functional, cell-based; procedure, shortened: as §1
HepG2 = experiment: Cytotoxicity against human HepG2 cells by MTT assay; assay type: cell-based

Sequence of 5-hydroxytryptamine receptor 2A (P28223 whole entry): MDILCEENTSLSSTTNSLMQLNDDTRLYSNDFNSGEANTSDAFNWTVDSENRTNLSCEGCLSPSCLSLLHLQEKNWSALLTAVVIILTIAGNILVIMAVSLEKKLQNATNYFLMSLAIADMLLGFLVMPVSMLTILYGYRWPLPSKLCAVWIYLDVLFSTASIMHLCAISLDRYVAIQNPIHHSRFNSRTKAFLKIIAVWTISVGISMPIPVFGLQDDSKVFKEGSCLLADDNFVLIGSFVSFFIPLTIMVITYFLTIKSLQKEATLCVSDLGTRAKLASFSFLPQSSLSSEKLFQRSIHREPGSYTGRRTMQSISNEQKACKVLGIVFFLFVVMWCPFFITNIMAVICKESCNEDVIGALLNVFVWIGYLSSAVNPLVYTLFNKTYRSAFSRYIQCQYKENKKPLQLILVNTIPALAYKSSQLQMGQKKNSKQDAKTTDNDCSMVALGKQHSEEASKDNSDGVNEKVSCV
Sequence of 5-hydroxytryptamine receptor 1B (P28222 whole entry): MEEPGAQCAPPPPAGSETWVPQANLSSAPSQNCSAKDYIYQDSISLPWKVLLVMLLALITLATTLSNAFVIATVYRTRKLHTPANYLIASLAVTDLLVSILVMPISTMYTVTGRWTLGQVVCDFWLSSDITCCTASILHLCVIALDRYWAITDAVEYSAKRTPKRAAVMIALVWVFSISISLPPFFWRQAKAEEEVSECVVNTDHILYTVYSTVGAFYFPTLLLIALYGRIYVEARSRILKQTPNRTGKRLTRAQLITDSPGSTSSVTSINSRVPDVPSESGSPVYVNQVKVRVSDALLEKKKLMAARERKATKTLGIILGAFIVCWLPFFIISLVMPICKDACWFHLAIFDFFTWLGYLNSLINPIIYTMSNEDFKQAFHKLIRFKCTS
Sequence of 5-hydroxytryptamine receptor 1E (P28566 whole entry): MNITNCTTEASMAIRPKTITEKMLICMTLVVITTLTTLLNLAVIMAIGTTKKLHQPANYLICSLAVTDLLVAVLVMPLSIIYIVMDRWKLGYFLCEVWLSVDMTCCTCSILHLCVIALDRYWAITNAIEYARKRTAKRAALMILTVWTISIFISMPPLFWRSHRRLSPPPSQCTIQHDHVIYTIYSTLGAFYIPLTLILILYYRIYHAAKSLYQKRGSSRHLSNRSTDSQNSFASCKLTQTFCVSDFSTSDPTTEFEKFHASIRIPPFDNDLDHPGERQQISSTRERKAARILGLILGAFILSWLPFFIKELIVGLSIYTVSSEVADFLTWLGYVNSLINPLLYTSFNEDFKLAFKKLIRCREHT
T1 sequence (P41595 whole entry): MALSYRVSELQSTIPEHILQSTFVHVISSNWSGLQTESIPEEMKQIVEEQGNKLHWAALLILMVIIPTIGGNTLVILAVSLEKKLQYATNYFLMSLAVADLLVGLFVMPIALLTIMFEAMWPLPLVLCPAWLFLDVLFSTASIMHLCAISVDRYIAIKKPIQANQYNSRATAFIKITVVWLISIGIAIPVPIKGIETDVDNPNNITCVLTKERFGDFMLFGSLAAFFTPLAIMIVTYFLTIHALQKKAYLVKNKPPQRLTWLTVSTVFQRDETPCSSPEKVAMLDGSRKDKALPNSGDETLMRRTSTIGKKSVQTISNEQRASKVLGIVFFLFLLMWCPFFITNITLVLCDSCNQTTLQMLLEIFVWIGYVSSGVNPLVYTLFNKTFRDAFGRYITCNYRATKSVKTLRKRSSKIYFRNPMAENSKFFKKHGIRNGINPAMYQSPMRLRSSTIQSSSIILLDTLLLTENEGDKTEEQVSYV

SMILES | Ratio IC50 [1] | Ki [2] [µM] | Ki [3] [µM] | Ki [4] [µM] | Ki [5] [µM] | Ki [6] [µM] | Ki [7] [µM] | Ki [8] [µM] | further results
O=C(NCc1ccccc1)C1CCN(C(=O)c2ccc(-c3ccccc3)cc2)CC1 |  | 8.59 | 9.39 | 6.79 | 0.569 | > 10 | 0.986 | > 10 | Ratio Ki (Homo sapiens): 15
Cc1nc2sccn2c(=O)c1CCN1CCC(=C(c2ccc(F)cc2)c2ccc(F)cc2)CC1 [RITANSERIN] |  |  |  |  |  |  | 0.0019 |  | 
O=C(NCCc1c[nH]c2ccccc12)C1CCN(C(=O)c2ccc(-c3ccccc3)cc2)CC1 |  | 3.41 | 0.603 | 2.46 | 0.0045 | > 10 | 0.473 | > 10 | Papp B→A [9]: 32.8 ×10⁻⁶ cm/s; remaining at 2 h [10]: 97.4%; Papp A→B [11]: 16.3 ×10⁻⁶ cm/s; inhibition [12]: > 95%; half-life [13]: 2.98 h; half-life [14]: > 8.33 h; IC50 [15]: 0.0141 µM; half-life [16]: 4.32 h; IC50 [17]: 0.0187 µM; IC50 (HepG2): > 50 µM

Further lines, with some results ahead:

Ratio IC50 [1] | Ki [2] [µM] | Ki [3] [µM] | Ki [4] [µM] | Ki [5] [µM] | Ki [6] [µM] | Ki [7] [µM] | Ki [8] [µM] | SMILES | further results
50 |  |  |  |  |  |  |  | Cc1cc2c(cc1Cl)N(C(=O)Nc1ccnc3ccccc13)CC2 | 
 | 7.6 | 5.4 | 5.69 | 0.0793 | > 10 | 0.749 | > 10 | O=C(NCCc1c[nH]c2ccccc12)C1CCN(C(=O)c2ccccc2)CC1 | 
500 |  |  |  |  |  |  |  | O=C(c1ccc(-c2ccccc2)cc1)N1CCC(c2nc3ccccc3[nH]2)CC1 | 
27 |  |  |  |  |  |  |  | CC(C)c1cc(-c2ccc(F)c3ccccc23)nc(N)n1 | 
